Columns and labels:
Leishmania infantum [1] = assay: (§1) In Vitro evaluation for the percentage of activity towards Leishmania infantum at 3.13 uM Concentration; Toxic upon mouse primary peritoneal macrophages; format: functional, organism-based
Outline: (§2)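 Starch-stimulated mouse peritoneal macrophages, 30 000/well, infected after 24 h with spleen-derived L. infantum amastigotes (10:1) together with 2-fold drug dilutions (12.5–1.56 µM). Incubated 7 days at 37 °C, 5% CO2. Wright-stained slides scored microscopically as % reduction of total parasite load or of infected macrophages. Uninfected treated cultures judged microscopically for macrophage toxicity.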

Leishmania infantum [2] = assay: Percentage of activity against Leishmania infantum at 6.25 uM; Toxic upon mouse primary peritoneal macrophages; format: functional, organism-based; outline: as §2
Leishmania infantum [3] = assay: (§3) In Vitro evaluation for the percentage of activity towards Leishmania infantum at 1.56 uM Concentration; Toxic upon mouse primary peritoneal macrophages; format: functional, organism-based; outline: as §2
Leishmania infantum [4] = assay: Percentage of activity against Leishmania infantum at 12.5 uM Concentration; Toxic upon mouse primary peritoneal macrophages; format: functional, organism-based; outline: as §2
MRC5 [5] = assay: Cytotoxicity on MRC-5 cells at 12.5 uM; format: functional; conditions: Homo sapiens
Outline: (§4)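 MRC-5 human diploid embryonic lung cells seeded at 5 000/well, washed after 24 h, then given 2-fold drug dilutions (25, 12.5, 6.25, 3.13 µM) in RPMI + 5% FCS, final DMSO below 0.5%. Incubated 7 days at 37 °C, 5% CO2. MTT colorimetric read-out, scored as % reduction of absorbance at 540 nm versus untreated controls.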

MRC5 [6] = assay: Cytotoxicity on MRC-5 cells at 25 uM; format: functional; conditions: Homo sapiens; outline: as §4
MRC5 [7] = assay: Cytotoxicity on MRC-5 cells at 3.13 uM; format: functional; conditions: Homo sapiens; outline: as §4
MRC5 [8] = assay: Cytotoxicity on MRC-5 cells at 6.25 uM; format: functional; conditions: Homo sapiens; outline: as §4
Plasmodium falciparum = assay: In vitro sensitivity for Plasmodium falciparum FcB1R; format: functional, organism-based
Outline: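 Asynchronous P. falciparum cultures in human erythrocytes (0.5% parasitemia, 1% haematocrit) exposed to serially diluted drug for 24 h at 37 °C. [3H]hypoxanthine (0.5 µCi/well) then added for a further 24 h. Uptake compared with drug-free controls on the same plate. IC50 taken from the concentration–response curve, averaged over independent experiments. DMSO ≤0.1%.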

Trypanosoma cruzi [9] = assay: Percentage of activity against Trypanosoma cruzi at 1.56 uM; format: functional
Outline: (§5)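 Mouse peritoneal macrophages, 30 000/well, infected after 24 h with about 100 000 T. cruzi trypomastigotes per well plus 2-fold drug dilutions (12.5–1.56 µM). Incubated 4 days at 37 °C, 5% CO2. Methanol-fixed, Giemsa-stained and scored microscopically as % reduction of total parasite load (free trypomastigotes plus intracellular amastigotes) versus untreated controls.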

Trypanosoma cruzi [10] = assay: Percentage of activity against Trypanosoma cruzi at 12.5 uM; Toxic upon mouse primary peritoneal macrophages; format: functional, organism-based; outline: as §5
Trypanosoma cruzi [11] = assay: (§6) In Vitro evaluation for the percentage of activity towards Trypanosoma cruzi at 3.13 uM Concentration; Toxic upon mouse primary peritoneal macrophages; format: functional, organism-based; outline: as §5
Trypanosoma cruzi [12] = assay: (§7) In Vitro evaluation for the percentage of activity towards Trypanosoma cruzi at 6.25 uM Concentration; Toxic upon mouse primary peritoneal macrophages; format: functional, organism-based; outline: as §5
Trypanosoma brucei [13] = assay: In Vitro evaluation for the percentage of activity towards Trypanosoma brucei at 3.13 uM Concentration; format: functional
Outline: (§8)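 Bloodstream-form T. brucei in HMI-9 medium, 10 000 parasites/well, exposed to 12.5, 6.25, 3.13 and 1.56 µM drug for 4 days. Read-out is % inhibition of parasite multiplication. Macrophage toxicity judged on mouse primary peritoneal macrophages.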

Trypanosoma brucei [14] = assay: Percentage of activity against Trypanosoma brucei at 6.25 uM; format: functional; outline: as §8
Trypanosoma brucei [15] = assay: Percentage of activity against Trypanosoma brucei at 1.56 uM; format: functional; outline: as §8
Leishmania infantum [16] = assay: as §1; format: organism-based; outline: as §2
Leishmania infantum [17] = assay: In Vitro evaluation for the percentage of activity towards Leishmania infantum 6.25 uM Concentration; Toxic upon mouse primary peritoneal macrophages; format: organism-based; outline: as §2
Leishmania infantum [18] = assay: as §3; format: organism-based; outline: as §2
Leishmania infantum [19] = assay: In Vitro evaluation for the percentage of activity towards Leishmania infantum at 12.5 uM Concentration; Toxic upon mouse primary peritoneal macrophages; format: organism-based; outline: as §2
Trypanosoma cruzi [20] = assay: In Vitro evaluation for the percentage of activity towards Trypanosoma cruzi at 1.56 uM Concentration; Toxic upon mouse primary peritoneal macrophages; format: functional; outline: as §5
Trypanosoma cruzi [21] = assay: In Vitro evaluation for the percentage of activity towards Trypanosoma cruzi at 12.5 uM Concentration; Toxic upon mouse primary peritoneal macrophages; format: organism-based; outline: as §5
Trypanosoma cruzi [22] = assay: as §6; format: ADME, organism-based; outline: as §5
Trypanosoma cruzi [23] = assay: as §7; format: ADME, organism-based; outline: as §5
Trypanosoma brucei [24] = assay: Percentage of activity against Trypanosoma brucei at 12.5 uM; format: functional; outline: as §8
Trypanosoma brucei [25] = assay: Percentage of activity against Trypanosoma brucei at 3.13 uM; format: functional; outline: as §8
MRC5 [26] = assay: In Vitro cytotoxicity on MRC-5 cells; format: functional; conditions: Homo sapiens; outline: as §4
Leishmania infantum [27] = assay: In Vitro inhibition concentration against Amastigote form of Leishmania infantum

COc1ccc2nc3cc(Cl)ccc3c(NCCCN(CCCNc3c4ccc(Cl)cc4nc4ccc(OC)cc34)C(=O)CCN(C)C)c2c1
Cytotoxicity (Leishmania infantum [1]): Toxic
Cytotoxicity (Leishmania infantum [2]): Toxic
Cytotoxicity (Leishmania infantum [3]): Toxic
Cytotoxicity (Leishmania infantum [4]): Toxic
cytotoxicity at 12.5 µM (MRC5 [5]): 40%
cytotoxicity at 25 µM (MRC5 [6]): 54%
cytotoxicity at 3.13 µM (MRC5 [7]): 30%
cytotoxicity at 6.25 µM (MRC5 [8]): 39%
IC50 (Plasmodium falciparum): 39 nM
Parasite load reduction (Trypanosoma cruzi [9]): 40%
Cytotoxicity (Trypanosoma cruzi [10]): Toxic
Cytotoxicity (Trypanosoma cruzi [11]): Toxic
Cytotoxicity (Trypanosoma cruzi [12]): Toxic
Cytotoxicity (Trypanosoma brucei [13]): 100%
Inhibition of parasite multiplication (Trypanosoma brucei [14]): 100%
Percent inhibition of parasite multiplication (Trypanosoma brucei [15]): 100%

COc1ccc2nc3cc(Cl)ccc3c(NCCCN(CCCNc3c4ccc(Cl)cc4nc4ccc(OC)cc34)C(=O)CCC(N)=O)c2c1
Cytotoxicity (Leishmania infantum [16]): Toxic
Cytotoxicity (Leishmania infantum [17]): Toxic
Cytotoxicity (Leishmania infantum [18]): Toxic
Cytotoxicity (Leishmania infantum [19]): Toxic
cytotoxicity at 12.5 µM (MRC5 [5]): 100%
cytotoxicity at 25 µM (MRC5 [6]): 100%
cytotoxicity at 3.13 µM (MRC5 [7]): 100%
cytotoxicity at 6.25 µM (MRC5 [8]): 100%
IC50 (Plasmodium falciparum): 40 nM
Cytotoxicity (Trypanosoma cruzi [20]): 95%
Cytotoxicity (Trypanosoma cruzi [21]): Toxic
Cytotoxicity (Trypanosoma cruzi [22]): Toxic
Cytotoxicity (Trypanosoma cruzi [23]): Toxic
Inhibition of parasite multiplication (Trypanosoma brucei [14]): 100%
Inhibition of parasite multiplication (Trypanosoma brucei [24]): 100%
Percent inhibition of parasite multiplication (Trypanosoma brucei [15]): 100%
Parasite growth inhibition (Trypanosoma brucei [25]): 100%

C[C@@H]1[C@H](O)[C@@H](C)/C=C/C=C/C=C/C=C/C=C/C=C/C=C/[C@H](O[C@@H]2O[C@H](C)[C@@H](O)[C@H](N)[C@@H]2O)C[C@@H]2O[C@](O)(C[C@@H](O)C[C@@H](O)[C@H](O)CC[C@@H](O)C[C@@H](O)CC(=O)O[C@H]1C)C[C@H](O)[C@H]2C(=O)O [AMPHOTERICIN B]
CC50 (MRC5 [26]): 25000 nM
IC50 (Leishmania infantum [27]): 50 nM

— ChEMBL document CHEMBL1133105, “Antimalarial, antitrypanosomal, and antileishmanial activities and cytotoxicity of bis(9-amino-6-chloro-2-methoxyacridines): influence of the linker” (J Med Chem, 2000)
